NTR1 ag: agonists of human NTR1, primary screen, imaging, U2OS cells, beta-arrestin-GFP, high content; Neurotensin receptor type 1 (Homo sapiens), P30989; NTR1-U2OS beta-arrestin-GFP spot imaging, agonist mode; activation, % at 20 µM; hit rate 0.17% among 330,000;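 active = activation at or above 40% of the spot to cytoplasm intensity ratio, with at least 20 cells analyzed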
Target sequence (P30989 whole entry, looked up): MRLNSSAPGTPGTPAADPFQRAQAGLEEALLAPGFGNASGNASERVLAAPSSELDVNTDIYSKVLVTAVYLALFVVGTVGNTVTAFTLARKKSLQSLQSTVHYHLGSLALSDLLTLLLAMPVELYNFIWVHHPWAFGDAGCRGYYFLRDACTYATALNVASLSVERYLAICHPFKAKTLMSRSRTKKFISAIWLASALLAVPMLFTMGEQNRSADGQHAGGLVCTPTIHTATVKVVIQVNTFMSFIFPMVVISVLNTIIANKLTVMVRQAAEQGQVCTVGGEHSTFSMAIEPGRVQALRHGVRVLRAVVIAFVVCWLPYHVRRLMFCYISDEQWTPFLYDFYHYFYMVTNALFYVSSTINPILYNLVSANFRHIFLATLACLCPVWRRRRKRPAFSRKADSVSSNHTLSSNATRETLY
PREPL inh: PREPL enzyme inhibitors, primary screen, biochemical, fluorescence polarization; hit rate 0.68% among 320,000; Prolyl endopeptidase-like (Homo sapiens), Q4J6C6; recombinant PREPL, fluorescence polarization activity-based probe; inhibition, % at 5.96 µM; in the data active = inhibition above about 43%
HTR2A ag: mouse Htr2a agonists via beta-arrestin recruitment, primary screen, cell-based, luminescence; 5-hydroxytryptamine receptor 2A (Mus musculus), P35363; CHO-K1 mHTR2A beta-arrestin complementation; percent of 30 µM serotonin response; activation, % at 7.6 µM; hit rate 0.66% among 360,000; AID 624169, 2012;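 active = activation above a run cutoff, the mean activation of all tested compounds plus 3 SD, cut at about 14% in these data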
Lipid droplet: inhibitors of hepatocyte lipid droplet formation, primary screen, imaging, high-throughput imaging, BODIPY stain | AML12 mouse hepatocytes, oleate lipid droplets | inhibition, % at 6.5 µM | hit rate 0.4% among 240,000;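 active = lipid droplet intensity inhibited by at least 50%, with more than 500 cells counted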
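Technique: fluorescence imaging, 20x objective, two fields per well / Assay system: AML12 hepatocytes (mouse) / Measure: % inhibition of lipid droplet signal / Doses: 6.5 µM single-point dosing / Incubation: overnight exposure / Reagent: 100 µM oleic acid challenge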
MC4R ag barr: MC4R agonists recruiting beta-arrestin, primary screen, cell-based, luminescence, agonist arm of biased-ligand search; activation, % at 8.9 µM; AID 540308, 2011; Melanocortin receptor 4 (Homo sapiens), P32245; U2OS MC4R beta-arrestin complementation; percent of melanotan II response, DMSO zero; hit rate 0.98% among 360,000;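 active = activation above a per-plate cutoff, the mean activation of sample wells on that plate plus 3 SD, cut at about 8% in these data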
Target sequence (P32245 whole entry, looked up): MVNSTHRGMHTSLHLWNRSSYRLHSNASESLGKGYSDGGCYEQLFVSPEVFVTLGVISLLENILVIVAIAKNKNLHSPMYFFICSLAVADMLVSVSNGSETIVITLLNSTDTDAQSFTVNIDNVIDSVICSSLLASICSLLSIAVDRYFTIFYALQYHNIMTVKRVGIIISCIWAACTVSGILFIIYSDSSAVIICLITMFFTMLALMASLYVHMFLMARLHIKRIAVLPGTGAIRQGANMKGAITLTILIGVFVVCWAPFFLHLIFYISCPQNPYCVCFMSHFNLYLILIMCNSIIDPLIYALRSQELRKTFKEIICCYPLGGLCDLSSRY
MC4R antag cAMP: MC4R antagonists of cAMP signaling, primary screen, cell-based, TR-FRET, antagonist arm of biased-ligand search; hit rate 0.48% among 360,000; inhibition, % at 6.5 µM; MC4R-expressing cells, MTII-stimulated cAMP, LANCE TR-FRET;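 active = inhibition above its plate's cutoff, the mean of tested wells on that plate plus 3 SD, cut at about 29% in these data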
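System: U2OS-MC4R stable cell line; Technique: Eu-cAMP/anti-cAMP TR-FRET, emission 671 nm; Repeats: single well per compound; Also added: Melanotan II; Dosing: one concentration, 6.5 µM nominal; Schedule: 30-min compound, 1-h challenge, 1-h detection, room temperature.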
OPRM1 ag: OPRM1 agonists via beta-arrestin recruitment, confirmation, counter-screen for mouse HTR2A agonist project, cell-based, luminescence, single concentration; shares compounds with HTR2A ag; U2OS OPRM1 beta-arrestin PathHunter; DMSO 0%, DAMGO 9.3 µM 100%; activation, % at 9.3 µM; hit rate 5.3% among 2,300; AID 624380, 2012;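 active = mean activation above the mean of DMSO-only wells plus 3 SD, cut at about 0.5% in these data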
HTR2A ag conf: mouse HTR2A agonists, beta-arrestin recruitment, confirmation, cell-based, luminescence, CHO-K1 PathHunter, triplicate; shares compounds with HTR2A ag; DMSO 0%, 30 µM serotonin 100%; activation, % at 7.6 µM; hit rate 19% among 2,300; AID 624381, 2012;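 active = mean activation across triplicates above the hit threshold derived in the original primary screen, cut at about 15% in these data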
Each line names hits and unclear results; the compound was inactive in the other large screens (follow-up assays come after a bar, where shown). Hits are enriched below; roughly 2.7% of the tested compounds scored in any of these assays.

CCN(CC)S(=O)(=O)c1cccc(NC(=O)COC(=O)C2CC3C=CC2C3)c1 (stereo unspecified)	none
CCn1c(C)nnc1SCC(=O)Nc1cccc(Cl)c1	none
Cc1cc(Cl)ccc1OCC(=O)OCC(=O)NC1CCS(=O)(=O)C1 (stereo unspecified)	none (no result: Lipid droplet)
Cc1[nH]n(C(C)(C)C)c(=O)c1Sc1ccc(Cl)cc1	HTR2A ag 15 (no result: Lipid droplet) | OPRM1 ag inactive | HTR2A ag conf 18
O=C(Nc1ccsc1C(=O)NC1CC1)c1ccccc1	none
CCOC(=O)c1sc(NC(=O)c2ccc(S(=O)(=O)N3CCCCC3)cc2)nc1-c1ccccc1	none
COCCC(=O)N1CCc2ccc(NC(=O)c3ccc(C(F)(F)F)cc3)cc2C1	HTR2A ag 31.6 | OPRM1 ag 1.2 | HTR2A ag conf inactive
CC(C)C(=O)Nc1cccc(-c2nc3ncccc3o2)c1	HTR2A ag 26 | OPRM1 ag inactive | HTR2A ag conf inactive
O=C(COc1ccccc1)NCc1n[nH]c(=S)n1-c1ccccc1	HTR2A ag 16.5 | OPRM1 ag inactive | HTR2A ag conf inactive
CNC(=O)NC(=O)CN1C(=O)NC2(CCOc3ccccc32)C1=O (stereo unspecified)	none
O=C(O)c1ccc(S(=O)(=O)N2CCC3(CC2)CC(=O)c2ccccc2O3)cc1	HTR2A ag 19 (no result: Lipid droplet) | OPRM1 ag inactive | HTR2A ag conf inactive
CC(C)CC(=O)N1CCN(Cc2ccc3c(c2)OCO3)CC1	HTR2A ag 19 | OPRM1 ag 0.6 | HTR2A ag conf 36
Cn1c(=O)[nH]c(=O)c2c1nc(N1CCCCCC1)n2CC(N)=O	none
Cc1cc(C)n(CCN(C)Cc2nc(Cc3ccccc3F)no2)n1	HTR2A ag 38 | OPRM1 ag inactive | HTR2A ag conf inactive
Nc1nc(-c2ccccc2)nc2nonc12	none (no result: NTR1 ag, PREPL inh, Lipid droplet)
Cn1nc(-c2ccc(OCC(=O)NCC3CCCO3)cc2)c2ccccc2c1=O (stereo unspecified)	none (no result: Lipid droplet)
O=C(CC1C(=O)NCCN1Cc1ccccc1C(F)(F)F)NCCn1cccn1 (stereo unspecified)	HTR2A ag 16 | OPRM1 ag inactive | HTR2A ag conf inactive
O=C(NCC1CCCN(C2Cc3ccccc3C2)C1)c1cccs1 (stereo unspecified)	HTR2A ag 19 | OPRM1 ag inactive | HTR2A ag conf 15
O=C1NC[C@@H](Cc2cccc3ccccc23)N(CC2(c3ccccc3)CC2)C1=O	HTR2A ag 16.0 | OPRM1 ag inactive | HTR2A ag conf inactive
CC1CN(c2ccc(Cl)cc2[N+](=O)[O-])CCN1S(C)(=O)=O (stereo unspecified)	none
Cc1ccc(C)c2[nH]c(=O)c(CCNC(=O)c3ccco3)cc12	HTR2A ag 19 | OPRM1 ag inactive | HTR2A ag conf inactive
O=C(NC1CCCCC1)Oc1cccc2ccccc12	none
Cc1[nH]c2ccccc2c1C(=O)C(=O)NCCc1c[nH]c2ccccc12	HTR2A ag 15 | OPRM1 ag inactive | HTR2A ag conf inactive
O=C(NC1CCCCC1)C(c1ccncc1)n1c(=O)c(-c2cc3ccccc3[nH]2)nc2ccccc21 (stereo unspecified)	HTR2A ag 16 (no result: NTR1 ag, PREPL inh, Lipid droplet, MC4R ag barr, MC4R antag cAMP) | OPRM1 ag inactive | HTR2A ag conf inactive
COC(=O)NCC(c1ccco1)N1CCN(c2ccc(F)cc2)CC1 (stereo unspecified)	none
C=C(C)c1cccc(C(C)(C)NC(=O)Nc2cc(C)ccn2)c1	HTR2A ag 35 | OPRM1 ag inactive | HTR2A ag conf 30
O=C(Nc1oc2ccccc2c(=O)c1-c1ccc2c(c1)OCO2)c1ccco1	HTR2A ag 14 (no result: NTR1 ag, PREPL inh, Lipid droplet) | OPRM1 ag inactive | HTR2A ag conf inactive
CCCCNc1c(-c2cc3ccccc3o2)nc2nc(C)cc(C)n12	HTR2A ag 18 (no result: NTR1 ag, PREPL inh, Lipid droplet, MC4R ag barr, MC4R antag cAMP) | OPRM1 ag 0.8 | HTR2A ag conf inactive
COc1cc(NC(=O)c2cc(OC)c(OC)c(OC)c2)ccc1NC(=O)c1cccs1	none
Cc1cc(C)nc(-n2ncc3c2CC(c2cccc(Cl)c2)CC3=O)n1 (stereo unspecified)	none
COc1ccc(-n2c(CNC(=O)COc3ccccc3)n[nH]c2=S)cc1	none
Cc1cnc(N)nc1-c1ccccc1	HTR2A ag 29 (no result: NTR1 ag, PREPL inh, Lipid droplet) | OPRM1 ag inactive | HTR2A ag conf inactive
COc1ccc(C(C)(O)c2nc(-c3cccc(O)c3)cs2)cc1 (stereo unspecified)	none (no result: NTR1 ag, PREPL inh, Lipid droplet)
CN1CCCN(Cc2nc(-c3ccc(Cl)cc3)no2)CC1	none
CN(c1ccccc1)S(=O)(=O)c1cc(C(=O)Nc2ccccc2N2CCOCC2)ccc1Cl	none (no result: NTR1 ag, PREPL inh, Lipid droplet)
Cc1cccc(/C(N)=N/OC(=O)c2ccncc2)c1	HTR2A ag 24.6 (no result: PREPL inh) | OPRM1 ag 0.6 | HTR2A ag conf inactive
Cc1cccc(C)c1-n1nnnc1C(C1CC1)N1CCN(C/C=C/c2ccccc2)CC1 (stereo unspecified)	HTR2A ag 30 (no result: NTR1 ag, PREPL inh, Lipid droplet, MC4R ag barr, MC4R antag cAMP) | OPRM1 ag inactive | HTR2A ag conf 57
CCN(CC)C(=O)c1ccc(-c2nnc(Nc3ccc(C(=O)NC)cc3)c3ccccc23)cc1	HTR2A ag 14 | OPRM1 ag inactive | HTR2A ag conf inactive
O=C1Nc2ccccc2-n2nnnc2C1N1CCN(C(=O)c2ccco2)CC1 (stereo unspecified)	HTR2A ag 20 (no result: NTR1 ag, PREPL inh, Lipid droplet, MC4R ag barr, MC4R antag cAMP) | OPRM1 ag inactive | HTR2A ag conf inactive
Cc1cc(-c2ccc(C)c(S(=O)(=O)NCCCN3CCN(c4ccccc4)CC3)c2)on1	none
c1ccc(CCC2Cc3ccccc3N2)cc1 (stereo unspecified)	none (no result: Lipid droplet)
OC(c1ccccc1)c1ncc(-c2ccccc2F)[nH]1 (stereo unspecified)	none (no result: NTR1 ag, PREPL inh, Lipid droplet)
O=C(c1ccc(Cl)c(S(=O)(=O)N2CCCCC2)c1)N1CCN(Cc2ccccc2)CC1	none
NC(=O)c1ccccc1OC1CCC1	none
Oc1c(/C=N/c2ccccn2)sc2ccccc12	HTR2A ag 15 | OPRM1 ag inactive | HTR2A ag conf inactive

Assay outcomes from PubChem BioAssay.
